Columns and labels:
[1] = target: Norwalk virus 3C protease (Norovirus, UniProt Q83883); assay: Recombinant NV protease fluorogenic; assay type: biochemical; conditions: for IC50 column: designated inactive (percent inhibition < 25): incubated with the enzyme for 30 minutes at an [I]/[S] ratio of 25
[2] = system: Norwalk norovirus (NV replicon-harboring HG23 cells); assay: Cell-based NV replicon system; parameters: species or system Norwalk virus; conditions: NV genome levels at 24 hr post-treatment
Procedure, shortened: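 Norwalk virus replicon-harbouring HG23 cells, 1 day old and 80-90% confluent, were treated with the test compound from 0 (mock-DMSO) to 320 μM. NV genome was measured by qRT-PCR. ED50 was determined from NV genome levels at 24 hr post-treatment.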

[3] = system: HG23 cells; assay: Cell cytotoxicity assay kit in HG23 cells; assay type: cell-based; conditions: 48 hr of treatment
[4] = system: murine norovirus (MNV); assay: Murine norovirus replication in RAW267.4 cells; assay type: cell-based, murine norovirus-1 (MNV-1); conditions: MNV-1 at MOI of 2, TCID50 assay

Sequence of Norwalk virus 3C protease (Q83883 1101-1281): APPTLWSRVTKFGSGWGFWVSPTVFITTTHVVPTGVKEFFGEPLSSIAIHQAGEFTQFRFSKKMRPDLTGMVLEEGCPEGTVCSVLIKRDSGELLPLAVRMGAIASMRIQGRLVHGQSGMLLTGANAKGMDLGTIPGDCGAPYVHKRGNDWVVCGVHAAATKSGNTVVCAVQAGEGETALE

| Structure (SMILES) | IC50 column: designated inactive (percent inhibition < 25) [1] | Inhibition of Norwalk virus 3C protease (in words) [1] | ED50 (effective dose that inhibits 50% of norovirus replication) [2] | TD50 (median toxic dose) [3] | ED50, replication of murine norovirus (MNV) [4] |
| --- | --- | --- | --- | --- | --- |
| CC(C)C[C@H](NC(=O)OCc1ccccc1)C(=O)N[C@H](CO)CC1CCNC1=O (some centres unmarked) [Compound 3] | Inactive ^a | – | – | – | – |
| CC(C)C[C@H](NC(=O)OCc1ccccc1)C(=O)N[C@H](C=O)CC1CCNC1=O (some centres unmarked) [Compound 4] | – | dose-dependent inhibition | 2.1 µM | > 320 µM | 5.5 µM |
| CC(C)C[C@H](NC(=O)CNC(=O)OCc1ccccc1)C(=O)N[C@H](C=O)CC1CCNC1=O (some centres unmarked) [Compound 5] | – | – | 7.8 µM | > 320 µM | 20.3 µM |
| CC(C)C[C@H](NC(=O)CNC(=O)OCc1ccccc1)C(=O)N[C@H](CO)CC1CCNC1=O (some centres unmarked) [Compound 6] | Inactive ^a | – | – | – | – |
| O=C[C@H](CC1CCNC1=O)NC(=O)[C@H](Cc1ccccc1)NC(=O)N1CCOCC1 (some centres unmarked) [Compound 2] | Inactive ^a | – | – | – | – |

More lines, main results first:

| IC50 column: designated inactive (percent inhibition < 25) [1] | Inhibition of Norwalk virus 3C protease (in words) [1] | Structure (SMILES) | ED50 (effective dose that inhibits 50% of norovirus replication) [2] | TD50 (median toxic dose) [3] | ED50, replication of murine norovirus (MNV) [4] |
| --- | --- | --- | --- | --- | --- |
| Inactive ^a | – | CCCC[C@H](NC(=O)CNC(=O)OCc1ccccc1)C(=O)N[C@H](CO)CC1CCNC1=O (some centres unmarked) [Compound 8] | – | – | – |
| Inactive ^a | devoid of inhibitory activity | CC(C)C[C@H](NC(=O)OCc1ccccc1)C(=O)N[C@@H](CC1CCNC1=O)C(=O)C(=O)NC(C)C (some centres unmarked) [Compound 10] | – | – | – |
| – | sub-micromolar inhibitor | CCCC[C@H](NC(=O)CNC(=O)OCc1ccccc1)C(=O)N[C@H](C=O)CC1CCNC1=O (some centres unmarked) [Compound 7] | – | – | – |
